PMC4331064 (Investigational new drugs, 2010)

Columns and labels:
[1] = system: patients with advanced cancer; assay: Phase I dose-escalation safety and tolerability; assay type: in vivo, human
Procedure, shortened: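 Single-center oral once-daily escalation. Part A used 3+3 cohorts starting at 1/12th of the allometrically scaled rat LOAEL. Part B used single-patient cohorts, expanded to 3+3 after ≥Grade 2 drug-related toxicity in cycle 1. AEs were graded by NCI CTCAE v3. DLT was a treatment-related Grade ≥3 nonhematologic or Grade ≥4 hematologic cycle-1 AE. MTD was the next lower dose after ≥2 DLTs in a cohort.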

[2] = Phase I plasma pharmacokinetics of ENMD-1198 in cancer patients
[3] = single oral dose 425 mg/m^2/day, n=5

With `COc1cc2c(cc1C(N)=O)CC[C@@H]1[C@@H]2CC[C@]2(C)C=CC[C@@H]12` [ENMD-1198, 2-methoxyestra-1,3,5(10)16-tetraene-3-carboxamide] the “Drug-related Grade 3/4 toxicities” value ([1]; 5–425 mg/m^2/d dose range) was “No drug-related Grade 3/4 toxicities”, the “Recommended phase II dose (RP2D)” value ([1]; oral once daily) was 425 mg/m^2/d and the “Maximum tolerated dose (MTD)” value ([1]; oral once daily, cancer patients) was 425 mg/m^2/day. The “Life-threatening AEs or treatment-related deaths” value ([1]; whole study) was “No life-threatening AEs or treatment-related deaths”, the “Accumulation after multiple doses” value ([2]; human, in vivo) was 3 fold and the “Dose proportionality of plasma exposures” value ([2]; human, in vivo) was “increased proportionally with dose”. The Mean terminal half-life ([2]; human, in vivo) was 15 h, the Tmax ([2]; human, in vivo, po) was 1 to 2 h and the “AUC0–24hr” value ([2]; human, in vivo, po, 5 mg/m2) was 312.35 ± 175.38 ng·h/mL. For the same compound, the Cmax ([2]; human, in vivo, po, 5 mg/m2) was 68.75 ± 48.50 ng/mL, the Half-life ([2]; human, in vivo, po, 5 mg/m2) was 12.16 ± 4.22 h and the Tmax ([2]; human, in vivo, po, 5 mg/m2) was 1.25 ± 0.50 h. The “AUC0–24hr” value ([2]; human, in vivo, po, 10 mg/m2) was 1073.83 ± 156.28 ng·h/mL, the Cmax ([2]; human, in vivo, po, 10 mg/m2) was 141.20 ± 28.47 ng/mL and the Half-life ([2]; human, in vivo, po, 10 mg/m2) was 10.57 ± 4.42 h. The Tmax ([2]; human, in vivo, po, 10 mg/m2) was 1.67 ± 0.58 h, the “AUC0–24hr” value ([2]; human, in vivo, po, 20 mg/m2) was 2138.07 ± 384.60 ng·h/mL and the Cmax ([2]; human, in vivo, po, 20 mg/m2) was 418.66 ± 72.53 ng/mL. For the same compound, the Half-life ([2]; human, in vivo, po, 20 mg/m2) was 11.03 ± 1.85 h, the Tmax ([2]; human, in vivo, po, 20 mg/m2) was 1.33 ± 0.58 h and the “AUC0–24hr” value ([2]; human, in vivo, po, 30 mg/m2) was 3914.43 ± 1336.73 ng·h/mL. It also gave a Cmax ([2]; human, in vivo, po, 30 mg/m2) of 677.80 ± 125.78 ng/mL, a Half-life ([2]; human, in vivo, po, 30 mg/m2) of 19.45 ± 7.66 h and a Tmax ([2]; human, in vivo, po, 30 mg/m2) of 1.00 ± 0.00 h. The “AUC0–24hr” value ([2]; human, in vivo, po, 40 mg/m2) was 3616.23 ± 1880.32 ng·h/mL, the Cmax ([2]; human, in vivo, po, 40 mg/m2) was 675.83 ± 280.76 ng/mL and the Half-life ([2]; human, in vivo, po, 40 mg/m2) was 8.98 ± 4.22 h. For the same compound, the Tmax ([2]; human, in vivo, po, 40 mg/m2) was 1.33 ± 0.58 h, the “AUC0–24hr” value ([2]; human, in vivo, po, 60 mg/m2) was 4901.00 ng·h/mL and the Cmax ([2]; human, in vivo, po, 60 mg/m2) was 1032.20 ng/mL. For the same compound, the Half-life ([2]; human, in vivo, po, 60 mg/m2) was 11.82 h, the Tmax ([2]; human, in vivo, po, 60 mg/m2) was 1.00 h and the “AUC0–24hr” value ([2]; human, in vivo, po, 120 mg/m2) was 10387.00 ng·h/mL. The Cmax ([2]; human, in vivo, po, 120 mg/m2) was 1823.10 ng/mL, the Half-life ([2]; human, in vivo, po, 120 mg/m2) was 10.66 h and the Tmax ([2]; human, in vivo, po, 120 mg/m2) was 1.00 h. For the same compound, the “AUC0–24hr” value ([2]; human, in vivo, po, 180 mg/m2) was 14789.00 ng·h/mL, the Cmax ([2]; human, in vivo, po, 180 mg/m2) was 2904.10 ng/mL and the Half-life ([2]; human, in vivo, po, 180 mg/m2) was 29.80 h. The Tmax ([2]; human, in vivo, po, 180 mg/m2) was 1.00 h, the “AUC0–24hr” value ([2]; human, in vivo, po, 240 mg/m2) was 16277.00 ng·h/mL and the Cmax ([2]; human, in vivo, po, 240 mg/m2) was 2559.90 ng/mL. For the same compound, the Half-life ([2]; human, in vivo, po, 240 mg/m2) was 16.15 h, the Tmax ([2]; human, in vivo, po, 240 mg/m2) was 1.00 h and the “AUC0–24hr” value ([2]; human, in vivo, po, 320 mg/m2) was 42184.00 ng·h/mL. For the same compound, the Cmax ([2]; human, in vivo, po, 320 mg/m2) was 3851.00 ng/mL, the Half-life ([2]; human, in vivo, po, 320 mg/m2) was 9.70 h and the Tmax ([2]; human, in vivo, po, 320 mg/m2) was 2.00 h. For the same compound, the “AUC0–24hr” value ([2]; human, in vivo, po, 550 mg/m2) was 45223.33 ± 18198.49 ng·h/mL, the Cmax ([2]; human, in vivo, po, 550 mg/m2) was 4319.67 ± 2006.78 ng/mL and the Half-life ([2]; human, in vivo, po, 550 mg/m2) was 17.93 ± 4.11 h. The Tmax ([2]; human, in vivo, po, 550 mg/m2) was 1.67 ± 0.58 h, the “AUC0–24hr” value [2, 3] was 24816.06 ± 14612.08 ng·h/mL and the Cmax [2, 3] was 2420.94 ± 1098.82 ng/mL. The Half-life [2, 3] was 18.40 ± 13.04 h and the Tmax [2, 3] was 6.20 ± 9.96 h.
